High-throughput results as filed in PubChem.
Shown are actives, neighbours in structure and some others; about 1.4% of the full set was active somewhere.
NR2E3 ag-1: NR2E3 agonists in two-hybrid cells, primary screen, cell-based, luminescence, CHO-S, Gal4-NCOR/VP16-NR2E3 | Photoreceptor-specific nuclear receptor (Homo sapiens), Q9Y5X4 | luciferase | inhibition of corepressor binding, % at 3.98 µM | actives 0.35% (n = 360,000) | AID 602229, 2012;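 active = inhibition above the mean of all tested compounds plus 3 SD, cut at about 70% in these data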;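 also: higher means lower luciferase signal from less NR2E3 corepressor binding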
Target sequence (Q9Y5X4 whole entry, looked up, the tested form may be a part): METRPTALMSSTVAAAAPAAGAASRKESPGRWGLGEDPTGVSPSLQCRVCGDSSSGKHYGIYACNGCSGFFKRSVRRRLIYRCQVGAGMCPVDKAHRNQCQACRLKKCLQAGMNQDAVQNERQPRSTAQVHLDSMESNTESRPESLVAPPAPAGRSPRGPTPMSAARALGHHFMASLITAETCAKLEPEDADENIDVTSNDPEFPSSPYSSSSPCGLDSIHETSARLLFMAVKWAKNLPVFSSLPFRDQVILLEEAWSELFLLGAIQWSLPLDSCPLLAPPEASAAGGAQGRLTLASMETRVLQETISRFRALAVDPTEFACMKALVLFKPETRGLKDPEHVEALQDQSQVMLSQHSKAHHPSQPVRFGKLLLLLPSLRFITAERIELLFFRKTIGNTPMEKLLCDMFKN
Rev-erbA mod: modulators of Rev-erb alpha DNA binding, primary screen, biochemical, FITC-DNA, fluorescence polarization, uHTS; Rev-erbα–FITC-DNA binding, 90 min; AID 1259318, 2017; Nuclear receptor subfamily 1 group D member 1 (Homo sapiens), P20393; actives 0.79% (n = 370,000); activity, % at 10 µM;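 active = activity above about 14%, limit read from the data; passing the limit was not always enough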
PG9 binder: binders of HIV-1 gp120 antibody PG9, primary screen, biochemical, TR-FRET. HIV-1 gp120 / PG9 antibody interaction. TR-FRET gp120-PG9 antibody binding. inhibition, % at 6.7 µM. actives 0.43% (n = 360,000); in the data active = inhibition above about 8.5%
NR2E3 ag-2: inhibitors of NR2E3-RetCOR corepressor binding, primary screen, NR2E3 agonist project, biochemical, TR-FRET, GST-NR2E3, biotin-RetCOR. Photoreceptor-specific nuclear receptor (Homo sapiens), Q9Y5X4. 1536-well. inhibition of corepressor binding, % at 4.78 µM. actives 0.12% (n = 320,000);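 active = percent inhibition above the cutoff of mean plus 3 SD of all tested compounds, set per screening campaign, cut at about 20% in these data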
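Test system – NR2E3–RetCOR corepressor complex · Quantity – NR2E3 fusion 1.35 nM · Buffer or medium – Tris pH 7.5 · Incubation – Compound–protein incubation for 5 h at 4 °C · Technique – TR-FRET, Eu(K)-anti-GST donor, streptavidin-D2 acceptor, ex 340, em 617/671 nm · Evaluation – percent inhibition of 671/617 nm emission ratio versus biotin and DMSO controls · Plate – 1536-well format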
Rev-erbA confirm: modulators of Rev-erb alpha DNA binding, confirmation, biochemical, FITC-DNA, fluorescence polarization, single point. shares compounds with Rev-erbA mod. 90 min. activation, % at 25 µM. AID 1259319, 2017. actives 61% (n = 3,000);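 active = activation at or above a set limit, or at least 3 SD above the negative control mean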
RORg DNA counter: modulation of RORgamma DNA binding, dose response, counter-screen for Rev-erb alpha modulator project, biochemical, fluorescence polarization, FITC-DNA; shares compounds with Rev-erbA mod; purified RORgamma protein-FITC-DNA binding; IC50, µM; actives 8% (n = 910); AID 1259320, 2017;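 active = Compounds whose fitted half-maximal concentration for disrupting protein-DNA binding is below 10 micromolar; the record names Rev-erb in its text, so the target is in doubt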
A number is an active result.

How did C/C(N)=C(/C#N)C(=O)CSc1cc(C)c2cc(C)cc(C)c2n1 do in these assays?
NR2E3 ag-1: inactive; Rev-erbA mod: 50.2; PG9 binder: inactive; NR2E3 ag-2: inactive; Rev-erbA confirm: 27.5

How did CCC[C@H]1[C@@H](OC(=O)NCc2cccnc2)CC[C@@]23CCCN2C(=O)CCC[C@@H]13 do in these assays?
Rev-erbA mod: inactive

Results for COc1ccc2nc(NC(=O)C(NS(=O)(=O)c3cccc4nsnc34)C(C)C)sc2c1 (stereo not drawn) ?
NR2E3 ag-1: inactive; Rev-erbA mod: 31.0; PG9 binder: inactive; NR2E3 ag-2: inactive; Rev-erbA confirm: 18.2

Results for COc1nc(-c2ccccc2)ccc1-c1noc(-c2ccccc2)n1 ?
NR2E3 ag-1: inactive; Rev-erbA mod: inactive; PG9 binder: inactive; NR2E3 ag-2: inactive

Results for Cc1ccc(Cn2cc(COC(=O)N3CCOCC3)nn2)cc1 ?
Rev-erbA mod: inactive

What do the screens show for `O=C(Nc1ccc(Oc2ccccc2)cc1)c1csc(COCCO)n1`?
NR2E3 ag-1: inactive; Rev-erbA mod: 15; PG9 binder: inactive; Rev-erbA confirm: inactive

What do the screens show for `COc1cc(/C=N/NC(=O)CC2(C)OCCO2)cc(Br)c1O`?
NR2E3 ag-1: inactive; Rev-erbA mod: 71.2; PG9 binder: inactive; NR2E3 ag-2: inactive; Rev-erbA confirm: inactive

How did Nc1ccc2c(c1)C(=O)c1ccccc1-2 do in these assays?
NR2E3 ag-1: inactive; Rev-erbA mod: inactive; PG9 binder: inactive; NR2E3 ag-2: inactive

How did CCOC(=O)c1sc(NC(=O)c2ccccc2F)c(C(N)=O)c1C do in these assays?
NR2E3 ag-1: inactive; Rev-erbA mod: 20.0; PG9 binder: inactive; NR2E3 ag-2: inactive; Rev-erbA confirm: inactive

What do the screens show for `N#C/C(=C/C1=C(N2CCOCC2)C(=C/c2ccccc2)/CC1)C(=O)Nc1ccccc1F`?
NR2E3 ag-1: inactive; Rev-erbA mod: 19; PG9 binder: inactive; Rev-erbA confirm: 18

Results for CC1(C)Cc2ccccc2-c2c1c(=O)n(Cc1ccccc1)c1nnnn21 ?
NR2E3 ag-1: inactive; Rev-erbA mod: inactive; PG9 binder: inactive; NR2E3 ag-2: inactive

What do the screens show for `CC1(c2ccc(Cl)cc2)NC(=O)N(CC(=O)N2CCN(C(=O)c3cccs3)CC2)C1=O` (stereo not drawn)?
NR2E3 ag-1: inactive; Rev-erbA mod: inactive; PG9 binder: inactive

How did COc1ccc(C2/C(=C(\O)c3ccc4c(c3)OCCO4)C(=O)C(=O)N2Cc2cccnc2)cc1 (stereo not drawn) do in these assays?
NR2E3 ag-1: inactive; Rev-erbA mod: inactive; PG9 binder: inactive; NR2E3 ag-2: inactive

How did Cc1ccc2[nH]c(=O)c(N3CCOCC3)c(-c3ccccc3)c2c1 do in these assays?
NR2E3 ag-1: inactive; Rev-erbA mod: 28.4; PG9 binder: inactive; NR2E3 ag-2: inactive; Rev-erbA confirm: inactive

How did NNc1ccc2c(C(F)(F)F)cc(C(F)(F)F)nc2n1 do in these assays?
NR2E3 ag-1: inactive; Rev-erbA mod: inactive; PG9 binder: inactive; NR2E3 ag-2: inactive

Results for COc1ccc(C2Nc3ccccc3C(=O)N2c2ccc(F)cc2)cc1CSc1ccccn1 (stereo not drawn) ?
NR2E3 ag-1: inactive; Rev-erbA mod: 30; PG9 binder: inactive; NR2E3 ag-2: inactive; Rev-erbA confirm: inactive

Results for CCOC(Cn1c(SCc2cc(C(C)=O)ccc2OC)nc2ccccc2c1=O)OCC ?
NR2E3 ag-1: inactive; Rev-erbA mod: 34.0; PG9 binder: inactive; NR2E3 ag-2: inactive; Rev-erbA confirm: 34.4; RORg DNA counter: inactive

Results for CCN(CC)c1ccc2nc3c4ccccc4c(=O)cc-3oc2c1 ?
Rev-erbA mod: inactive; PG9 binder: inactive

What do the screens show for `Cc1cc(O)ccc1NC(=O)c1ccccc1`?
NR2E3 ag-1: inactive; Rev-erbA mod: inactive; PG9 binder: inactive; NR2E3 ag-2: inactive

What do the screens show for `O=C(Nc1cccc2ccccc12)N1CCN(c2ccc(F)cc2)CC1`?
NR2E3 ag-1: inactive; Rev-erbA mod: 26; PG9 binder: inactive; NR2E3 ag-2: inactive; Rev-erbA confirm: inactive

What do the screens show for `Cc1ccc(-c2nn3c(C)nnc3s2)cc1NCc1c(F)cccc1Cl`?
NR2E3 ag-1: inactive; Rev-erbA mod: 23; PG9 binder: inactive; NR2E3 ag-2: inactive; Rev-erbA confirm: inactive

How did COc1ccc(C)cc1NC(=O)c1sc2nc(C)nc(N3CCOCC3)c2c1C do in these assays?
NR2E3 ag-1: inactive; Rev-erbA mod: inactive; PG9 binder: inactive; NR2E3 ag-2: inactive

Results for O=C1C[C@@H](c2ccccc2)N=C2N(CC3CC3)C/C(=C/c3ccccc3)N12 ?
Rev-erbA mod: inactive

What do the screens show for `Cc1cc2nc(SCC(=O)Nc3nonc3C)c3c(c2cc1C)CCCC3`?
NR2E3 ag-1: inactive; Rev-erbA mod: 103; PG9 binder: inactive; NR2E3 ag-2: inactive; Rev-erbA confirm: 81

Results for Cc1cc(Nc2ccc(Cl)cc2)nc(-c2ccccc2O)n1 ?
NR2E3 ag-1: inactive; Rev-erbA mod: 29.0; PG9 binder: inactive; Rev-erbA confirm: inactive

What do the screens show for `CC(=O)Oc1c(/C=C(\C#N)C(N)=O)[nH]c2ccccc12`?
NR2E3 ag-1: inactive; Rev-erbA mod: 55; PG9 binder: inactive; Rev-erbA confirm: 66; RORg DNA counter: inactive

What do the screens show for `CC(=O)N[C@@H]1C[C@@H]2O[C@@H](CO)CC[C@@H]2O[C@@H]1CCc1ccc(C#CC2(O)CCCC2)cc1`?
Rev-erbA mod: inactive

How did C/C(N)=C(/C#N)C(=O)CSc1nc2ccccc2c(=O)n1Cc1ccc(C)cc1 do in these assays?
NR2E3 ag-1: inactive; Rev-erbA mod: 69.7; PG9 binder: inactive; NR2E3 ag-2: inactive; Rev-erbA confirm: 25.4

What do the screens show for `COC(=O)c1ccc(Cn2ccc3ccc(-c4ccc5ccn(C(=O)c6ccc(C)cc6)c5c4)cc32)cc1`?
Rev-erbA mod: 50; Rev-erbA confirm: 62; RORg DNA counter: 1.4

How did COc1cc(C2C=C(C34CC5CC(CC(C5)C3)C4)NC(=S)N2)cc(OC)c1OC (stereo not drawn) do in these assays?
NR2E3 ag-1: inactive; Rev-erbA mod: inactive; PG9 binder: inactive; NR2E3 ag-2: inactive

How did C=CCn1c(SCC(=O)Nc2cc(C)on2)nc2sc3c(c2c1=O)CCCC3 do in these assays?
NR2E3 ag-1: inactive; Rev-erbA mod: inactive; PG9 binder: inactive; NR2E3 ag-2: inactive
